The values that follow come from ChEMBL document CHEMBL3621084, “Discovery of 2-Pyridinone Aminals: A Prodrug Strategy to Advance a Second Generation of HIV-1 Integrase Strand Transfer Inhibitors” (J Med Chem, 2015).

For data set [1], the system named is Human immunodeficiency virus 1. Nature of the data set: Resistance index, ratio of IC50 for antiviral activity against HIV1 expressing integrase Q148R mutant to IC50 for antiviral activity against HIV1 expressing wild type integrase. In kind it is functional. The method, boiled down: (§1)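 Fold shift computed as the inflection point (IP) against mutant HIV-1 divided by the IP against wild-type virus. Both IPs come from a kinetic HIV replication (viral kinetics) potency assay run in 50% normal human serum (NHS).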

Data set [2] in a line: Oral bioavailability in rat. It counts as ADME, organism-based. The following applies: in vivo.
Data set [3] can be described thus: Oral bioavailability in dog. In kind it is ADME, organism-based, Canis lupus familiaris. The following applies: in vivo.
For data set [4], the system named is Human immunodeficiency virus 1. Description: Resistance index, ratio of IC50 for antiviral activity against HIV1 expressing integrase E92Q mutant to IC50 for antiviral activity against HIV1 expressing wild type integrase. In kind it is functional. The method, boiled down:
as §1

Data set [5] in a line: Intrinsic clearance in human hepatocytes at 1 uM by LC-MS/MS method. It counts as ADME, cell-based, Hepatocyte. The following applies: read-out: CLH.
A short description of data set [6]: Plasma clearance in rat. In kind it is ADME, organism-based.
The subject of data set [7] is Human immunodeficiency virus 1. Description: Antiviral activity against HIV1 infected in human MT4 cells expressing GFP incubated for 48 to 72 hrs in absence of 50% normal human serum by multiple round viral replication kinetics assay. In kind it is functional.
Data set [8] in a line: Plasma clearance in dog. It counts as ADME, organism-based, Canis lupus familiaris.
The subject of data set [9] is Human immunodeficiency virus 1. Description: Resistance index, ratio of IC50 for antiviral activity against HIV1 expressing integrase Y143R mutant to IC50 for antiviral activity against HIV1 expressing wild type integrase. It counts as functional. The method, boiled down: as §1
Data set [10] has as its system Human immunodeficiency virus 1. Nature of the data set: Antiviral activity against HIV1 infected in human MT4 cells expressing GFP incubated for 48 to 72 hrs in presence of 50% normal human serum by multiple round viral replication kinetics assay. In kind it is functional.

Structures are written as SMILES. Some results are limits rather than exact numbers.

In the case of `CC(C)n1c(C(=O)N(C)C)c2c(c(O)c1=O)C(=O)N(Cc1ccc(F)c(Cl)c1)CC2`, the “Ratio IC50” value in data set [1] was found to be 1; in [4], 1; in [9] it was 2. Also, the results for the bioavailability in data set [2] and in data set [3] were 29% and 44%, respectively. In addition, the CLint scaled at 1 µM in data set [5] is under 20 mL/min/kg. For the same compound, the results for the clearance in data set [6] and in data set [8] were 2.3 mL/min/kg and 2.2 mL/min/kg, respectively. The IP worked out at 6 nM in data set [7] and 53 nM in data set [10].
